# Bioassay records from PubChem.
# IDE act = human IDE activators in live cells, primary screen, fluorescence polarization, HEK cells, FAbeta-B substrate. Insulin-degrading enzyme (Homo sapiens), P14735. FAbeta-B cleavage; 0% vehicle, 100% cell-free pure enzyme wells. activation, % at 5.96 µM. 0.073% of 340,000 active. AID 493087, 2011;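 active = activation above the mean of all tested compounds plus 3 SD, set per screening campaign, cut at about 17% in these data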
# proCasp7 act = procaspase-7 activators, primary screen, counter-screen for procaspase-3 activator project, biochemical, absorbance, HTS, human; activation, % at 8.5 µM; AID 463210, 2010; 0.093% of 330,000 active; recombinant procaspase-7, Ac-DEVD-pNA absorbance 405 nm; D23A/D198A/D206A triple mutant, cannot self-cleave; scale: DMSO 0, 5 µM enzyme 100; Caspase-7 (Homo sapiens), P55210;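 active = percent activation above the screen-wide mean plus 3 SD, cut at about 25% in these data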
#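 System: Procaspase-7 triple mutant (PC-7 D3A); measure: % activation from two-timepoint absorbance difference, scaled to controls; times: 1 h compound preincubation, 2 h substrate cleavage, 25 °C; also added: Ac-DEVD-pNA substrate, 400 µM as added; measured by: Epi-absorbance of released pNA at 405 nm, two timepoints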
# PHOSPHO1 block = PubChem AID 1565; recombinant PHOSPHO1, absorbance phosphatase assay; inhibition, % at 13.3 µM; Phosphoethanolamine/phosphocholine phosphatase (Homo sapiens), Q8TCT1; 1.1% of 290,000 active; in the data active = inhibition above about 60%
# Target sequence (Q8TCT1 whole entry, looked up): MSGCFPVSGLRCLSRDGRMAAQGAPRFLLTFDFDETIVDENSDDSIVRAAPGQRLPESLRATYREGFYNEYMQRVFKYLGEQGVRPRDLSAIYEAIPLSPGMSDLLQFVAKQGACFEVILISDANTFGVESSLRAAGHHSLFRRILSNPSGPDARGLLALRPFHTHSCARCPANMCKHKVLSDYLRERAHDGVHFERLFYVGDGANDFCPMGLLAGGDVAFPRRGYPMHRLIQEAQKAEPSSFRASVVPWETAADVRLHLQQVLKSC
# IDE inh = human IDE inhibitors in live cells, primary screen, fluorescence polarization, HEK cells, FAbetaB substrate | FAbetaB cleavage | inhibition, % at 5.59 µM | 0.41% of 320,000 active | AID 434962, 2010;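 active = percent inhibition above the average of all tested compounds plus 3 SD, set per screening campaign, cut at about 16% in these data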;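 also: IDE supplied by intact live HEK cells; FP after avidin binding of uncleaved biotin substrate so inhibition keeps polarization high; 0% = DMSO wells and 100% = 60 µM reference IDE inhibitor Ii1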
# UBC13 inh = UBC13 polyubiquitin chain formation inhibitors, primary screen, biochemical, TR-FRET, uHTS. Ubiquitin-conjugating enzyme E2 N (Homo sapiens), P61088. inhibition, % at 20 µM. 0.47% of 330,000 active; in the data active = inhibition above about 45%, passing the limit was not always enough; inconclusive = no clear call, values can overlap the other calls
# proCasp3 act = activators of human procaspase-3 D3A mutant, primary screen, biochemical, absorbance, PC-3 D3A mutant, single concentration; Caspase-3 (Homo sapiens), P42574; recombinant procaspase-3 D3A, Ac-DEVD-pNA absorbance 405 nm; activation, % at 8.5 µM; 0.11% of 330,000 active;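 active = activation above the mean of all tested compounds plus 3 SD, cut at about 21% in these data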;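 also: 0% = DMSO alone and 100% = DMSO wells spiked with extra 5 µM PC-3 D3A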
# Target sequence (P42574 whole entry D9A/D28A/D175A): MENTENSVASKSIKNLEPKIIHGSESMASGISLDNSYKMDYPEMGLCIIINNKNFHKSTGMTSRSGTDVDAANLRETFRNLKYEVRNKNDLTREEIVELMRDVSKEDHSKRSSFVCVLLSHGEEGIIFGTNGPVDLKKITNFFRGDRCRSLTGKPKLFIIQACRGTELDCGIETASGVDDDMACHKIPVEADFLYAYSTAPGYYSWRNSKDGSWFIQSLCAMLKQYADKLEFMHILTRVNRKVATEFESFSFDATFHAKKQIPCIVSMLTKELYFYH
#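 System: Procaspase-3 D3A mutant. Medium: Zinc-free 300 mM NaCl, 50 mM HEPES, 0.01% Triton X-100. Schedule: 1 h preincubation plus 2 h reaction at 25 °C. Measured by: 405 nm absorbance of p-nitroaniline, reads at 0 and 120 min. Read-out: percent activation relative to control range.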
# * marks the source's active call; other numbers are inactive results; ? = inconclusive; / = not tested or not shown; ! = not confirmed by another sample. In the library only some 1.9% were active in any assay of this set; here they are far more common.
SMILES,IDE act,proCasp7 act,PHOSPHO1 block,IDE inh,UBC13 inh,proCasp3 act
CCOC(=O)c1c(C)oc2ccc(O)cc12,-1,-2,13,0,25,3
O=C(NCc1ccccc1C(F)(F)F)C1CCC(=O)N(CCCc2ccccc2)C1 (stereo unspecified),-1,2,41,-1,-2,0
CN(C)CCCNS(=O)(=O)c1ccc(N2CCC(c3ccc(Cl)cc3)=N2)cc1,/,7,3,-3,55*,8
Cc1ccc(CN2CCN(/N=C/C(Br)=C\c3ccccc3)CC2)cc1,/,-5,2,3,-8,3
COc1ccc(OCc2cc(C(=O)N(C)C3CCOCC3)no2)c2ccccc12,4,-3,62*,5,-7,8
CCn1nc([N+](=O)[O-])c2c(-c3nc4ccccc4o3)c(N)n(CCCOC)c2c1=O,3,4,96*,-1,-37,-3
Cc1ccc(C(=O)NNC(=S)Nc2cccc3ccccc23)s1,7,-16,86*,3,-13,-4
O=c1oc2ccccc2cc1-c1nc(-c2cccs2)cs1,-3,-16,34,3,?,12
CCc1nnc(NC(=O)CCC(=O)N2CCN(S(=O)(=O)c3cc(Cl)ccc3OC)CC2)s1,-3,4,70*,1,-2,1
CCOC(=O)c1c(C)[nH]c(C(=O)COC(=O)[C@H](C)NC(=O)c2ccccc2Cl)c1C,-6,-3,-1,-1,-8,6
COc1cc(CNCCc2ccccc2)cc(Br)c1OCC(=O)Nc1ccccc1C,-2,11,66*,3,42,7
Cc1ccnc(NC(=O)CCc2c(C)nc3ncnn3c2C)c1,8,1,64*,5,-9,11
CC(Oc1ccccc1)C(=O)Nc1cccc([N+](=O)[O-])c1 (stereo unspecified),3,8,60*,4,7,3
CCN(CC)S(=O)(=O)c1cc(NC(=O)COC(=O)CCC(=O)c2cccs2)ccc1C,0,-3,7,0,4,1
Cc1sc2ncnc(NCC3CCCO3)c2c1C (stereo unspecified),4,8,60*,3,4,-8
CCOc1ccc(NC(=O)CN(C)C(=O)c2c(C)nn(-c3ccc(F)cc3)c2Cl)cc1OCC,3,7,/,-3,-1,3
Cc1cc2c(SCC(=O)NCC3CCCO3)ncnc2s1 (stereo unspecified),-3,/,-14,/,2,/
Cc1cccc(OCCC(=O)Nc2ccc(N3CCOCC3)cc2N2CCOCC2)c1,4,-6,/,-2,-13,3
COc1ccc(OC)c(C2CC(=O)N3CN(c4ccccc4)CSC3=C2C#N)c1 (stereo unspecified),-31,-16,83*,7,-9,-24
COC(=O)CSC1=C(C#N)C(c2ccc3c(c2)OCO3)C2=C(CCCC2=O)N1 (stereo unspecified),-2,-12,66*,5,-7,-11
O=C(Cn1sc2ccccc2c1=O)NC12CC3CC(CC(C3)C1)C2,-37,-28,84*,58*,-16,-17
CCC(=O)Nc1nc(C)c(-c2csc(Nc3ccc(C(=O)O)cc3)n2)s1,2,/,10,/,-2,/
CN(CC(=O)Nc1ccc(Cl)c(C(F)(F)F)c1)C(=O)c1cccc(N2C(=O)CCC2=O)c1,4,-5,/,3,7,4
CCN(CC)S(=O)(=O)c1ccc(N2CCN(C)CC2)c(NC(=O)COc2ccc(F)cc2Cl)c1,-1,4,/,-3,3,-2
CSc1nc(N2CCOCC2)c2c(c1C#N)CC(C(C)C)OC2 (stereo unspecified),-8,/,44,/,28,/
SMILES,IDE act,proCasp7 act,PHOSPHO1 block,IDE inh,UBC13 inh,proCasp3 act
CC(=O)C1=C(C)NC(SCC(=O)c2ccc(Cl)cc2)=C(C#N)C1c1ccco1 (stereo unspecified),-1,-14,59,0,-7,-5
Cc1noc(C)c1S(=O)(=O)N(C)C[C@H]1Oc2ccc(NC(=O)NC(C)C)cc2C(=O)N([C@H](C)CO)C[C@@H]1C,4,2,/,4,-10,5
COc1ccc(NS(=O)(=O)c2ccc(N3CCCC3)c(NC(=S)Nc3cccc(S(=O)(=O)N(C)C)c3)c2)cc1,/,-24,64*,1,1,-20
Cc1nn(CC(=O)Nc2cccnc2)c(=O)c2ccccc12,2,-10,63*,0,10,4
Cc1ccc(C(=O)Nc2nc(-c3ccccn3)cs2)s1,-3,-9,/,6,-30,12
COc1ccc2[nH]c(=O)c(CN(Cc3cccs3)C(=S)Nc3cccc(C)c3)cc2c1,6,7,-9,-4,-5,12
CCOC(=O)C1CCN(C(=O)c2ccc(S(=O)(=O)Nc3ccccc3OC)cc2)CC1,-1,-6,/,2,0,5
Oc1ccc2c(c1)OCC1(O)Cc3cc(O)c(O)cc3C21 (stereo unspecified),34*,/,/,/,/,/
S=c1[nH]nc(CSc2nc3ccccc3s2)o1,2,-13,105*,4,-4,-13
CCOc1ccc(-c2csc(N)c2C(=O)OC)cc1,3,-8,62*,-1,3,-9
CNc1c2cccc(C)c2nc2c(C(=O)NCCN(C)C)cccc12,1,/,/,/,/,/
CN1C(=O)c2ccc(N3CCCC3)cc2C1=O,-10,-21,-11,8,-34,-24
C=CCN1C(=O)c2ccc(C(=O)OCC(=O)N(CC)C3CCS(=O)(=O)C3)cc2C1=O (stereo unspecified),22*,1,/,-3,1,0
CCc1nnc(NCC(=O)N2CCc3ccccc32)s1,-3,5,69*,-4,-14,1
COc1ccc(S(=O)(=O)N2CCC(O)(c3ccc(Cl)cc3)CC2)cc1,0,-9,5,-5,-14,5
NC(=O)c1c(N)sc2c1CCCC2,1,-23,92*,1,-2,-14
CCOC(=O)N1CCC(=C2c3ccc(Cl)cc3CCc3cccnc32)CC1,-4,8,74*!,1,1,5
CC(O)CNc1nc2ccccc2n1CC(=O)NCC(F)(F)F (stereo unspecified),3,8,73*,0,-3,6
CS(=O)(=O)c1ccccc1C(=O)N1CCN(Cc2ccccc2)CC1,6,0,73*,-3,-8,-2
CCOc1ccc(NC(=O)NCc2ccco2)cc1,-1,4,67*,-9,-20,4
COCCN1CCN(C(=O)c2ccc3nc(Cc4ccc(OC)c(OC)c4)oc3c2)CC1,8,1,23,3,-9,10
COCCN1C(=O)N[C@@H](c2ccco2)C(C(=O)OC)=C1C,3,11,/,3,0,-4
